In ChEMBL document CHEMBL1141776, “Gymnoascolides A-C: aromatic butenolides from an Australian isolate of the soil ascomycete Gymnoascus reessii” (2005) one finds Activity and LD99 data, which are given here for eight compounds.

Calls of active or inactive are those of the source. The calls are words filed in the database; no cut-off is given here.

Experiment [1] deals with Bacillus subtilis. The experiment can be described thus: Antibacterial activity against Bacillus subtilis. The format is functional, organism-based.
In experiment [2] the test system is NS1. In words: Cytotoxicity against mouse NS1 cells. It counts as functional, cell-based.
The subject of experiment [3] is Haemonchus contortus (nematode). In words: Nematicidal activity against Haemonchus contortus.
The subject of experiment [4] is Parastagonospora nodorum. In words: Antifungal activity against Septoria nodorum after 48 hrs by agar-based microtiter plate assay. The format is functional. In outline: (§1)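 Agar-based microtiter plate assay: spores (20 000 sp/well) applied to potato dextrose agar in wells containing serial 2-fold dilutions of test compound. Plates incubated at 24 °C; fungal growth assessed qualitatively at 48 h.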

Experiment [5] deals with Candida albicans. In words: Antifungal activity against Candida albicans after 48 hrs by agar-based microtiter plate assay. The format is functional. In outline: as §1
In experiment [6] the test system is Candida albicans. The experiment can be described thus: Antifungal activity against Candida albicans up to […] after 48 hrs by agar-based microtiter plate assay. The format is functional, organism-based. In outline: as §1

On to `CO[C@H]1OC(=O)C(c2ccccc2)=C1C(O)c1ccccc1` (stereo partly specified), for which the outcome in experiment [1], in experiment [2] and in experiment [3] was inactive.
Take `C[C@@H]1C[C@H]2O[C@@H]2/C=C\C=C\C(=O)Cc2c(Cl)c(O)cc(O)c2C(=O)O1` [RADICICOL]: the LD99 in experiment [4] and in experiment [5] was 0.012 mg/mL in each case.
The compound `O=C1OCC(Cc2ccccc2)=C1c1ccccc1` [GYMNOASCOLIDE A] yielded an LD99 in experiment [4] of 0.013 mg/mL. For the same compound, the result in experiment [6], in experiment [1], in experiment [2] and in experiment [3] was inactive.
Consider `CO[C@@H]1OC(=O)C(c2ccccc2)=C1C(O)c1ccccc1` (stereo partly specified), for which the result in experiment [1], in experiment [2] and in experiment [3] was inactive.
In the case of `C[C@@H]1[C@H](O)[C@@H](C)/C=C/C=C/C=C/C=C/C=C/C=C/C=C/[C@H](O[C@@H]2O[C@H](C)[C@@H](O)[C@H](N)[C@@H]2O)C[C@@H]2O[C@](O)(C[C@@H](O)C[C@@H](O)[C@H](O)CC[C@@H](O)C[C@@H](O)CC(=O)O[C@H]1C)C[C@H](O)[C@H]2C(=O)O` [AMPHOTERICIN B], the LD99 in experiment [4] and in experiment [5] was 0.0031 mg/mL throughout.
As to `C[C@@H]1C[C@@H]([C@H](O)CC2CC(=O)NC(=O)C2)C(=O)[C@@H](C)C1` [CYCLOHEXIMIDE], in experiment [4], the LD99 is 0.0063 mg/mL. Besides, in experiment [6], the result was inactive.
On to `CN(CC[C@H](N)CC(=O)N[C@@H]1C=C[C@@H](n2ccc(N)nc2=O)O[C@H]1C(=O)O)C(=N)N.Cl` [BLASTICIDIN S HCL], for which the LD99 worked out at 0.0016 mg/mL in experiment [4] and 0.00039 mg/mL in experiment [5].
Taken in the same sequence, the figures for `CCCC[C@H]1C(=O)O[C@H](C)[C@H](NC(=O)c2cccc(NC=O)c2O)C(=O)O[C@@H](C)[C@@H]1OC(=O)CC(C)C` [ANTIMYCIN A3] were 0.0002 mg/mL and 0.05 mg/mL.
